# Screens deposited in PubChem by Broad Institute.
# An excerpt weighted towards active compounds, which were near 1.4% of everything screened.
# CAL PDZ FP-1: CAL PDZ peptide-binding inhibitors, primary screen, biochemical, fluorescence polarization, Cer-tagged CAL PDZ, HTS | 330,000 compounds, 0.02% hits | inhibition, % at 20 µM | Golgi-associated PDZ and coiled-coil motif-containing protein (Homo sapiens), Q9HD26 | AID 504414, 2011 | purified CAL PDZ, TMR-peptide fluorescence polarization, 1 h;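 active means highest replicate inhibition of at least 40%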;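 further: plate controls were DMSO neutral control wells for no effect and unlabeled competitor peptide control wells for full effect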
#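 System: tagged CAL PDZ domain. Schedule: 1 h room-temperature incubation prior to read. Signal: fluorescence polarization (mP). Measure: percent inhibition from loss of millipolarization.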
# CAL PDZ FP-2: untagged CAL PDZ binding inhibitors, primary screen, biochemical, fluorescence polarization, HTS; Golgi-associated PDZ and coiled-coil motif-containing protein (Homo sapiens), Q9HD26; purified CAL PDZ, TMR-peptide fluorescence polarization, 1 h; inhibition, % at 24.9 µM; 300,000 compounds, 0.92% hits;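 active means mean inhibition of at least 30% with at least half of replicates also reaching 30%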;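 further: 0% = DMSO neutral control and 100% = excess unlabeled competitor peptide PRC23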
# ARNT-TACC3 inh: disruptors of ARNT/TACC3 protein interaction, primary screen, biochemical, AlphaScreen, single concentration; 390,000 compounds, 0.66% hits; inhibition, % at 9.99 µM; AID 623870, 2012; AlphaScreen His-ARNT PAS-B/GST-TACC3 binding, luminescence; TACC3 fragment carries E629A point mutation; Transforming acidic coiled-coil-containing protein 3 (Homo sapiens), Q9Y6A5;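 active means mean inhibition of replicates at least 50% and at least half of replicates each reaching 50%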;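 further: 0% = complete ARNT plus TACC3 wells and 100% = ARNT alone without TACC3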
# DYRK1A inh: rat Dyrk1A kinase inhibitors, primary screen, biochemical, single point, plate reader | Dual specificity tyrosine-phosphorylation-regulated kinase 1A (Rattus norvegicus), Q63470 | ADP-Glo luminescence, NFATc1 peptide | inhibition, % at 12.5 µM | 310,000 compounds, 0.43% hits | AID 504441, 2011; in the data active means inhibition above about 50%;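 further: plate controls were vehicle with enzyme for no effect and no enzyme for full effect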
# * marks the source's active call; other numbers are inactive results; · = no result given.
SMILES,CAL PDZ FP-1,CAL PDZ FP-2,ARNT-TACC3 inh,DYRK1A inh
O=C(NN1CCOCC1)c1cc(-c2ccc(Br)cc2)nc2ccccc12,0,59*,-6,-3
COc1ccc(-c2nc(N)n(C(=O)c3ccco3)n2)cc1,·,77*,-4,0
COc1ccc2ccccc2c1/C=N/N1C(=O)CSC1=S,-1,-4,-15,·
COc1cccc(CNC(=O)C(C)n2ccc3cc(S(=O)(=O)N4CCCCCC4)ccc32)c1 (configuration not stated),-1,-7,19,7
O=C(Nc1nc(-c2cccs2)cs1)c1ccco1,-3,-3,-1,8
O=C(Nc1ccccc1F)c1ccc(CN2CCc3ccccc3C2)cc1,·,132*,-7,4
COc1cc(-n2ccnc2SC)c(Cl)cc1Cl,0,54*,1,-2
Cc1ccc(/C=N/n2c(-c3ccccn3)n[nH]c2=S)o1,1,-4,91*,8
O=C(NC(=S)NNC(=O)c1cnccn1)c1ccc(F)cc1,0,0,68*,-2
O=C(COC(=O)c1cc(=O)[nH]c2ccccc12)Nc1cccc(S(=O)(=O)N2CCOCC2)c1,-6,76*,16,1
CC(=O)Nc1ccc2c(c1)C(=O)N(C)[C@H]1CC[C@H](CC(=O)NCc3ccc(F)cc3)O[C@H]1CO2,·,·,8,·
C[C@@H]1CCCCO[C@H](CN(C)CC2CCCCC2)[C@@H](C)CN([C@@H](C)CO)C(=O)c2cc(NS(=O)(=O)c3cn(C)cn3)ccc2O1,·,·,-6,·
C[C@H](CO)N1C[C@H](C)[C@@H](CN(C)C)OCCCC[C@H](C)Oc2ccc(NS(=O)(=O)c3cccs3)cc2C1=O,·,·,-12,·
O=C(CN(Cc1ccccc1)S(=O)(=O)c1ccc(F)cc1)NCCC1=CCCCC1,25,73*,-7,4
C/C(=N\NC(=O)CCCNc1ccccc1)c1ccncc1,0,-5,4,-2
C[C@H](CO)N1C[C@H](C)[C@@H](CN(C)CC2CCOCC2)Oc2cc(C3=CCCC3)ccc2S1(=O)=O,·,·,8,·
COc1ccc([C@H]2/C=C\CN(C(=O)c3ccccc3)[C@@H](C)C(=O)N2Cc2ccc(F)cc2)cc1,-2,0,3,11
S=C(N/N=C/c1ccc(Br)cc1)N1CCCCC1,1,-2,38*,3
C[C@@H]1CN([C@@H](C)CO)C(=O)c2cc(NC(=O)Nc3ccccc3)ccc2O[C@@H](C)CCCCO[C@H]1CN(C)C(=O)c1ccccc1,·,·,4,·
O=C(CNC(=O)C1COc2ccccc2O1)N/N=C/c1ccc(O)cc1O (configuration not stated),-2,-5,94*,10
CC(=O)OCC(=O)C1(O)CCC2C3CC(F)C4=CC(=O)CCC4(C)C3C(O)CC21C (configuration not stated),1,86*,-4,-6
CCOc1ccc(NC(=S)N(Cc2ccc(N(C)C)cc2)Cc2ccco2)cc1,·,4,17*,7
O=C(O)COc1ccccc1/C=C1\SC(=Nc2ccc(F)cc2)N(c2ccc(F)cc2)C1=O,-3,-2,4,-3
C=CCOC(=O)C1=C(C)NC(C)=C(C(=O)OCC=C)C1c1ccco1,-1,1,0,0
O=C(NN1CCOCC1)c1ccccc1Br,0,-1,·,5
SMILES,CAL PDZ FP-1,CAL PDZ FP-2,ARNT-TACC3 inh,DYRK1A inh
C=CCc1c(C)nc(C)nc1N/N=C/c1ccccc1O,-2,·,64*,9
Cc1cc(=O)oc(C)c1C(=O)NCCc1ccc(F)cc1,·,39*,3,·
CCN(CC)c1ccc(/C=N/N=C(N)N)c(O)c1,-2,0,48*,4
CN(C)Cc1c(O)ccc2[nH]cnc12,0,·,6,8
COCc1c(C(=O)N/N=C\c2ccccn2)nnn1-c1nonc1N,0,3,74*,-4
N=c1n(CC(=O)c2ccc(Br)s2)c2ccccc2n1Cc1ccccc1,-2,38*,8,-2
Cc1ccc(NC(=S)Nc2ccc3cn[nH]c3c2)c(C)c1,-1,2,7,71*
O=C(COC(=O)c1ccc([N+](=O)[O-])o1)Nc1cccc(S(=O)(=O)N2CCOCC2)c1,0,-3,10,6
CN1C[C@@H](O)COC[C@@H]2O[C@H](CC(=O)NC3CCCC3)CC[C@H]21,·,·,-10,·
CCCCN1CCc2c([nH]c3c(C)cccc23)C1=O,-1,72*,-3,0
O=C(Nc1ccc(N2CCOCC2)c(Cl)c1)c1ncn[nH]1,0,-1,58*,-26
O=C(N/N=C/c1cccc([N+](=O)[O-])c1)C1COc2ccccc2O1 (configuration not stated),-6,-4,5,-3
C[C@@H]1CN([C@@H](C)CO)C(=O)c2cc(C#CCN(C)C)cnc2O[C@H]1CN(C)C(=O)CN1CCOCC1,·,·,-9,·
O=C(N/N=C/c1ccccc1O)C(=O)N1CCCCCC1,0,2,67*,-1
Oc1ccc(Br)cc1/C=N/n1c(C2CCCCC2)n[nH]c1=S,-2,-4,7,9
CC(C)Sc1nnc(CNC(=O)C23CC4CC(CC(C4)C2)C3)n1C1CCCCC1,-1,47*,7,4
CC(C)(C)c1ccc(/C=N/N2CCN(c3ccccn3)CC2)cc1,-1,53*,7,·
C[C@H](O)C#Cc1ccc2c(c1)O[C@@H](CN(C)C(=O)C1CCCCC1)[C@@H](C)CN([C@@H](C)CO)S2(=O)=O,·,·,9,·
CCOc1ccc(C(=O)NCC(=O)Nc2ccc3c(c2)OCO3)cc1OCC,0,0,·,2
CC(C)NC(=O)CSc1nnc(CNC(=O)OC(C)(C)C)n1C,0,84*,-5,-2
O=C(N/N=C\c1ccccn1)c1ccccc1O,-3,-3,59*,4
CO[C@H]1CN(C)C(=O)c2ccc(NC(=O)C3CCCCC3)cc2OC[C@H](C)NC[C@H]1C,·,·,-9,·
CCN1CCN(Cc2ccc(NC(=O)c3ccc(C)c(NC(=O)c4cccc(-c5cn[nH]c(=O)c5)c4)c3)cc2C(F)(F)F)CC1,-6,-7,-5,23
Cc1ccc(S(=O)(=O)N(C)C[C@H]2OCCCC[C@H](C)Oc3ccc(NS(=O)(=O)c4c(C)noc4C)cc3C(=O)N([C@@H](C)CO)C[C@@H]2C)cc1,·,·,8,·
CCOC(=O)C1CCN(Cc2ccc(O)c3ncccc23)CC1,0,0,69*,0
